p47phox inh – p47phox (human) inhibition; p47phox/p22phox peptide binding, fluorescence polarization, 2 h; inhibition, % at 24.7 µM; hit rate 0.53% among 220,000; AID 1274;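 active means inhibition above about 30%, limit read from the data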;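 further: 0% = p47phox with labelled peptide and 100% = labelled peptide alone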
Target sequence (P14598 whole entry, looked up): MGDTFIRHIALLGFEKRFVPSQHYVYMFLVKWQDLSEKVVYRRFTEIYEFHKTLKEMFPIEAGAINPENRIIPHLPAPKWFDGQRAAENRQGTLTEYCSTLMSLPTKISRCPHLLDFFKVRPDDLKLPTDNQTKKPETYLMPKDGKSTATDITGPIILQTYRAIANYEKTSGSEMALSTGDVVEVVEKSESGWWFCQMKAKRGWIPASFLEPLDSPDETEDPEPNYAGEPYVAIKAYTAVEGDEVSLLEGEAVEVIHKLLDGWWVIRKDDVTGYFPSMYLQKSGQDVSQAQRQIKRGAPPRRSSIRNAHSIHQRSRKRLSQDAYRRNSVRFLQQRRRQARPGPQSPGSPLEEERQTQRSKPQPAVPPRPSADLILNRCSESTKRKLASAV
Calb biofilm kill – mixtures killing C. albicans biofilm | C. albicans biofilm persisters + clotrimazole, fluorescence viability; primary screen in compound mixtures of four per well | inhibition, % at 7.6 µM | hit rate 0.02% among 120,000 | AID 1242;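 active means inhibition above 30.3% in the primary screen of four-compound pools, then above 30% when the compound was retested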;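 further: compounds exposed to preformed 24 h biofilms for 48 h; 0% = untreated biofilm control and 100% = clotrimazole plus chlorhexidine kill blank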
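System: C. albicans CAF4-2 wild-type biofilms; Medium: RPMI/MOPS medium, pH 7.0; Reagent: Clotrimazole, 50 µg/mL; Times: biofilm formation 24 h, compound exposure 48 h, 37 °C; Detection: 2-h Alamar Blue fluorescence, 535/590 nm excitation/emission; Evaluation: percent inhibition of biofilm viability.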
WT yeast gro inh – growth inhibition of WT yeast, mitochondrial fusion screen; mitochondrial fusion phenotypic screen, WT strain; inhibition, % at 10 µM; hit rate 2.1% among 190,000; AID 1362; in the data active means inhibition above about 58%; tested in S. cerevisiae
Arbovirus inh – blocks arbovirus infection; arbovirus infection cell-based antiviral screen; inhibition, % at 10 µM; hit rate 0.37% among 200,000; AID 1251; in the data active means inhibition above about 30%
RAM network inh – yeast RAM network inhibition; S. cerevisiae dse1pr::URA3 reporter, 5-FOA growth OD615, 2 d; analog-sensitive cbk1-as2 kinase mutant strain; inhibition, % at 50 µM; hit rate 1.8% among 190,000; AID 868;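 active means inhibition above a set limit, 3 SD over mean compound inhibition, cut at about 8.4% in these data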;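 further: 0% = DMSO-only wells with no growth and 100% = 10 µM 1-NA-PP1 full growth; inhibition rescues growth on 5-FOA so higher OD means more RAM inhibition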
Hck-Nef inh – inhibitors of human Hck kinase activated by Nef | P08631 | hit rate 0.68% among 220,000 | inhibition, % at 20 µM | Recombinant Hck-YEEI plus Nef, Z-Lyte FRET kinase assay;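 active means Hck-Nef kinase inhibition above about 50%, limit read from the data; inactive means inhibition below that limit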;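 further: 0% = DMSO with Hck plus Nef and 100% = Hck alone without Nef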
Numbers without * were called inactive. Sampled rows, rich in hits. Any-hit rate of the full collection: about 4.6%.

Results for CCOC(=O)C(C)(C)NS(=O)(=O)c1ccc(Cl)c([N+](=O)[O-])c1 ?
p47phox inh: 3.7; Calb biofilm kill: -3.5; WT yeast gro inh: -0.6; Arbovirus inh: 0.9; RAM network inh: 1.7; Hck-Nef inh: 3.8

What do the screens show for `O=C1NC(=O)/C(=C\c2ccc(Oc3ccc([N+](=O)[O-])cn3)cc2)S1`?
p47phox inh: -0.5; Calb biofilm kill: -0.6; WT yeast gro inh: 15.2; Arbovirus inh: 32.9*; RAM network inh: 4.1; Hck-Nef inh: -15.7

How did Cc1ccccc1OCCC(=O)Nc1ccc(Cl)cc1F do in these assays?
p47phox inh: -7.2; Calb biofilm kill: 14.5; WT yeast gro inh: -5.4; Arbovirus inh: -0.1; RAM network inh: -0.9; Hck-Nef inh: 5.5

Results for Cc1ccc(CNC(=O)c2ccc3c(=O)[nH]c4c(C(=O)NCC5CCCO5)sc(=S)n4c3c2)cc1 (centres undefined) ?
p47phox inh: -36.0; Calb biofilm kill: 24.1; WT yeast gro inh: 0.6; Arbovirus inh: -1.7; RAM network inh: 5.6; Hck-Nef inh: 56.6*

Results for CCOC(=O)C1=C(c2ccccc2)N=C2SCC(=O)N2C1c1ccc2c(c1)OCO2 (centres undefined) ?
p47phox inh: -6.3; WT yeast gro inh: 60.0*; Arbovirus inh: -3.5; RAM network inh: 4.8; Hck-Nef inh: 3.4

What do the screens show for `C=C(C)CNC(=S)Nc1cccc2cnccc12`?
p47phox inh: -3.5; Calb biofilm kill: 15.7; WT yeast gro inh: -7.2; Arbovirus inh: -0.7; RAM network inh: -0.2; Hck-Nef inh: 0.8

Results for COc1cc(SC)ccc1C(=O)NCC1CCCO1 (centres undefined) ?
p47phox inh: 4.3; WT yeast gro inh: 86.1*; Arbovirus inh: 2.2; RAM network inh: 1.2; Hck-Nef inh: 14.6

How did COc1cccc(CNC(=O)Cc2ccc(-n3c(=O)[nH]c4ccccc4c3=O)cc2)c1 do in these assays?
p47phox inh: -5.5; Calb biofilm kill: 11.1; WT yeast gro inh: -9.0; Arbovirus inh: -7.3; RAM network inh: 9.0*; Hck-Nef inh: -0.1

How did O=C(c1ccc(F)cc1)C(CN1CCOCC1)c1ccccc1 (centres undefined) do in these assays?
p47phox inh: 1.0; WT yeast gro inh: 81.1*; Arbovirus inh: -44.8; RAM network inh: 0.1; Hck-Nef inh: -0.1

How did S=c1[nH]nc(Cc2cccs2)n1-c1ccccc1 do in these assays?
p47phox inh: -10.7; WT yeast gro inh: 1.2; Arbovirus inh: 6.8; RAM network inh: 0.8; Hck-Nef inh: 0.4

How did COc1cc2c(cc1NC(=S)Nc1cccc(C(F)(F)F)c1)oc1ccccc12 do in these assays?
p47phox inh: -33.1; WT yeast gro inh: 64.0*; Arbovirus inh: -8.0; RAM network inh: 1.4; Hck-Nef inh: -19.3

Results for CC(=O)Nc1ccc(N=Nc2c(C)[nH]n(C(N)=S)c2=O)cc1 ?
p47phox inh: -30.3; Calb biofilm kill: 15.3; WT yeast gro inh: 2.6; Arbovirus inh: 19.1; RAM network inh: 0.8; Hck-Nef inh: 13.8

What do the screens show for `O=C(c1nc2ccccn2c1CNCCn1ccc2ccccc21)N1CCOCC1`?
p47phox inh: -2.3; Calb biofilm kill: 26.2; Hck-Nef inh: -14.4

Results for COc1ccc(O)c(C(=O)CC(=O)c2ccccc2)c1 ?
p47phox inh: -13.0; WT yeast gro inh: 6.8; Arbovirus inh: -16.9; RAM network inh: 2.5; Hck-Nef inh: -1.8

What do the screens show for `OC1(c2ccccc2)C/C(=N\n2cnnc2)C=C1c1ccccc1` (centres undefined)?
p47phox inh: -4.6; WT yeast gro inh: 4.1; Arbovirus inh: 5.3; RAM network inh: 1.2; Hck-Nef inh: 0.2

How did c1ccc2c(c1)ccc1ncccc12 do in these assays?
p47phox inh: -6.5; Calb biofilm kill: 7.7; WT yeast gro inh: 8.2; Arbovirus inh: -3.3; RAM network inh: 1.5; Hck-Nef inh: 21.6

Results for CN(C)S(=O)(=O)c1cc(C(=O)NCCCn2ccc3ccccc32)ccc1Cl ?
p47phox inh: -43.2; WT yeast gro inh: 2.8; Arbovirus inh: -6.7; RAM network inh: 9.3*; Hck-Nef inh: 0.6

What do the screens show for `Cc1ccc(COc2ccccc2C(=S)N2CCCC2)cc1`?
p47phox inh: -6.9; Calb biofilm kill: -3.3; WT yeast gro inh: 60.6*; Arbovirus inh: 4.0; RAM network inh: 2.9; Hck-Nef inh: 9.1

Results for COCc1cc(C)nc(OCC(=O)N/N=C/c2ccc(-c3cc([N+](=O)[O-])ccc3C)o2)c1C#N ?
p47phox inh: 2.7; WT yeast gro inh: -1.0; Arbovirus inh: 7.7; RAM network inh: 1.3; Hck-Nef inh: 3.0

Results for CCCn1c(C)cc(C(=O)COc2ccc(S(=O)(=O)N(CC)CC)cc2[N+](=O)[O-])c1C ?
p47phox inh: -30.4; Calb biofilm kill: 14.5; WT yeast gro inh: -30.4; Arbovirus inh: -4.8; RAM network inh: 8.4*; Hck-Nef inh: 1.9

How did Oc1ccc(Cl)cc1-c1cc(-c2ccccc2)n[nH]1 do in these assays?
p47phox inh: -8.6; WT yeast gro inh: 58.5*; Arbovirus inh: 32.8*; RAM network inh: 4.7; Hck-Nef inh: 19.8

What do the screens show for `O=c1c2ccccc2nc(SCc2ccccc2Cl)n1Cc1ccccc1`?
p47phox inh: -2.5; WT yeast gro inh: 69.0*; Arbovirus inh: -6.8; RAM network inh: 8.9*; Hck-Nef inh: 0.0

How did COc1cccc(NC(=O)CSc2nnc(-c3cc(C)n(-c4ccccc4)c3C)o2)c1 do in these assays?
p47phox inh: -17.9; WT yeast gro inh: 50.5; Arbovirus inh: -18.0; RAM network inh: 9.3*; Hck-Nef inh: 0.0

What do the screens show for `O=C(COc1ccc([N+](=O)[O-])cc1)N(Cc1ccccc1)Cc1ccccc1`?
p47phox inh: -0.1; Calb biofilm kill: 7.7; WT yeast gro inh: 30.7; Arbovirus inh: 1.9; RAM network inh: 11.0*; Hck-Nef inh: 4.9

How did Cc1cc(NC(=S)Nc2ccc(C)c(Cl)c2)n[nH]1 do in these assays?
p47phox inh: -42.1; Calb biofilm kill: 8.9; WT yeast gro inh: 74.7*; Arbovirus inh: 10.5; RAM network inh: 0.9; Hck-Nef inh: 8.4

Results for CC(C)(C)c1ccc(OCC(=O)Nc2ccc3c4c(cccc24)C(=O)NC3=O)cc1 ?
p47phox inh: -19.6; Calb biofilm kill: 10.7; WT yeast gro inh: 24.5; Arbovirus inh: -24.0; RAM network inh: 1.0; Hck-Nef inh: 22.0

What do the screens show for `COc1ccc(NC(=S)Nc2cc(C)[nH]n2)cc1Cl`?
p47phox inh: -22.4; Calb biofilm kill: 18.9; Hck-Nef inh: 5.6

How did COc1ccc(C(=O)Nn2c(SCc3cccc([N+](=O)[O-])c3)nc3ccccc3c2=O)cc1 do in these assays?
p47phox inh: 4.9; Calb biofilm kill: -0.3; WT yeast gro inh: -8.1; Arbovirus inh: 3.0; RAM network inh: 2.1; Hck-Nef inh: -0.2

What do the screens show for `CCN(Cc1ccccc1)C(=O)c1ccc(CNS(=O)(=O)c2ccc(C)cc2)cc1`?
p47phox inh: -4.0; Calb biofilm kill: 13.4; WT yeast gro inh: 8.6; Arbovirus inh: -3.1; RAM network inh: 10.9*; Hck-Nef inh: 3.6

What do the screens show for `C=CCn1c(=S)[nH]c2scc(-c3ccc(C)o3)c2c1=O`?
p47phox inh: -8.8; Calb biofilm kill: 16.2; WT yeast gro inh: 65.3*; Arbovirus inh: 29.8; RAM network inh: 5.2; Hck-Nef inh: 17.3

How did O=C(CCn1c(=O)c2ccccc2n(Cc2cccnc2)c1=O)NCc1ccc2c(c1)OCO2 do in these assays?
p47phox inh: -17.2; WT yeast gro inh: 15.3; Arbovirus inh: -11.2; RAM network inh: -0.1; Hck-Nef inh: 2.5
